6 compounds from ChEMBL document CHEMBL3808300, “Atropisomer Control in Macrocyclic Factor VIIa Inhibitors” (J Med Chem, 2016) can be followed below.

Broadly, the Ki is the dissociation constant of the complex between target and ligand, obtained from inhibition or displacement.

In assay [1] the target is Coagulation factor VII/tissue factor (Homo sapiens, UniProt P08709). Briefly: Inhibition of recombinant human Tissue factor/factor 7a using S2288 as substrate after 30 to 60 mins. It counts as protein-complex assay. A digest of the protocol: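 Enzyme is recombinant human TF/FVIIa complex, assayed at 25 °C. Ki is the mean of two experiments, and the method is the published protocol.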

The target in a further assay is Coagulation factor X (Homo sapiens, UniProt P00742). Briefly: Inhibition of purified human factor 10a using S2765 as substrate after 30 to 60 mins. A digest of the protocol:
(§1)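 Purified human enzyme, run at 25 °C. The reported Ki is the average of two experiments. The full protocol follows a previously published method.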

The target in another assay is Coagulation factor XI (Homo sapiens, UniProt P03951). Nature of the assay: Inhibition of purified human factor 11a after 30 to 60 mins. A digest of the protocol:
as §1

A further assay concerns the target Prothrombin (Homo sapiens, UniProt P00734). Briefly: Inhibition of purified human thrombin after 30 to 60 mins. A digest of the protocol: as §1
The next assay addresses Trypsin (Homo sapiens, UniProt P07477+P07478+P35030). Briefly: Inhibition of purified human trypsin after 30 to 60 mins. It counts as protein assay. A digest of the protocol: as §1
For a further assay, the target named is Kallikrein-1 (Homo sapiens, UniProt P06870). Nature of the assay: Inhibition of purified human tissue kallikrein 1 using H-D-Val-Leu-Arg-AFC as substrate. A digest of the protocol:
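Uses purified human tissue kallikrein 1 at 37 °C. Ki is averaged from two independent experiments. The procedure follows an earlier published protocol.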

The structures appear in SMILES notation. Some results are limits rather than exact numbers.

Chain of Coagulation factor XI (P03951 19-387 limits assumed): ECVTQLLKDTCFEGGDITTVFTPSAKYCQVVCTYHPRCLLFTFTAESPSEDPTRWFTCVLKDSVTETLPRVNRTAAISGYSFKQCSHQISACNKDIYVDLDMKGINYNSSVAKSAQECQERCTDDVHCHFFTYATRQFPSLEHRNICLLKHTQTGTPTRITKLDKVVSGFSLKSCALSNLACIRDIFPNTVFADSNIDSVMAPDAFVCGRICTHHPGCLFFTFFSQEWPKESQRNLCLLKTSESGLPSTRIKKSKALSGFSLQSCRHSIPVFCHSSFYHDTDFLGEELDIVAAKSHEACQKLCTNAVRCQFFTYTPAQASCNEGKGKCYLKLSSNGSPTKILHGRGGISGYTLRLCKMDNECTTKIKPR
Chain of Coagulation factor XI (P03951 388-625 limits assumed): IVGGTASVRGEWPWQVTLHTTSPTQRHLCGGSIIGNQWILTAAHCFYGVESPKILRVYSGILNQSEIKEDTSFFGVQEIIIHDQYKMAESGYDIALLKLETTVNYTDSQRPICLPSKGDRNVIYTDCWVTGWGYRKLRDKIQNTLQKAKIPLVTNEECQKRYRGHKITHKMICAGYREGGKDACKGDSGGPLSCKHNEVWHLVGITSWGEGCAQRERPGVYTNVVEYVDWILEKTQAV
Chain of Kallikrein-1 (P06870 whole entry): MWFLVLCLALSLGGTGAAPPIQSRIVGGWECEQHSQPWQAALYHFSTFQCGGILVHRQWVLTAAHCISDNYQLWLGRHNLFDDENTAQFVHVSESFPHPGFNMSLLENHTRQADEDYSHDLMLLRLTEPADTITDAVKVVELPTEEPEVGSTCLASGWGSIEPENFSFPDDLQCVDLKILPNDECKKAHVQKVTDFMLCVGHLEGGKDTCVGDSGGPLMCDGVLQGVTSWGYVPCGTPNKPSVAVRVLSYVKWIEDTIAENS
Chain of Coagulation factor VII/tissue factor (P08709 61-212 limits assumed): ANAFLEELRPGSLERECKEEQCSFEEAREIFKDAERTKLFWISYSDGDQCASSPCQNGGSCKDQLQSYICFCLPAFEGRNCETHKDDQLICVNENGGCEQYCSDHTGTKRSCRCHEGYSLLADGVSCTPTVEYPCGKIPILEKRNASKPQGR
Chain of Coagulation factor VII/tissue factor (P08709 213-466 limits assumed): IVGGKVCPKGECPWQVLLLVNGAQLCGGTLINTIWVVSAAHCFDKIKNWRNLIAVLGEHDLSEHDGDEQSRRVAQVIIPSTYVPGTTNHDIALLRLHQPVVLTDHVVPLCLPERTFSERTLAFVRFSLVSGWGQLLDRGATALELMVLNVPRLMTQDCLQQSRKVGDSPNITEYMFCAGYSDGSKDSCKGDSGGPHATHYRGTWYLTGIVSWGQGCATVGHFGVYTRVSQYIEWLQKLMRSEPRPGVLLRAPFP
Chain of Coagulation factor VII/tissue factor (P13726 33-295 partner limits assumed): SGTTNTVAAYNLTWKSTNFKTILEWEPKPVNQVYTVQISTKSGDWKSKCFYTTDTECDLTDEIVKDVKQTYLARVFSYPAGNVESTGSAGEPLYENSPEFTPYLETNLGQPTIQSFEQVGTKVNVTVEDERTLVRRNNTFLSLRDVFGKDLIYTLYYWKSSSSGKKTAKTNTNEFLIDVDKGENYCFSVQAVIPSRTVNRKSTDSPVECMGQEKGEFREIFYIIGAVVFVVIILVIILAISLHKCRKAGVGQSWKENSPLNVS
Chain of Coagulation factor X (P00742 41-179 limits assumed): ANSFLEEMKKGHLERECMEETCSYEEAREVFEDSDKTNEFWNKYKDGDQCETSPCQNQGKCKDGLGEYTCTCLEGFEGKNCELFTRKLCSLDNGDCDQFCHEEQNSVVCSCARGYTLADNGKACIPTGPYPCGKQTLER
Chain of Coagulation factor X (P00742 235-488 limits assumed): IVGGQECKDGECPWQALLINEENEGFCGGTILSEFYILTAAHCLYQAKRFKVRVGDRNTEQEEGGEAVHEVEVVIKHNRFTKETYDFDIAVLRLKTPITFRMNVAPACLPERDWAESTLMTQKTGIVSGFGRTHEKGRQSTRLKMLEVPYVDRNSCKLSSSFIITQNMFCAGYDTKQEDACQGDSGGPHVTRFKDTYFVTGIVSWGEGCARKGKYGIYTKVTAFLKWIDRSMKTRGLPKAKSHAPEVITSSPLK

Consider `C[C@H]1COC(=O)Nc2cccc(c2)CNC(=O)C(Nc2ccc3c(N)nccc3c2)c2ccc1cc2` (stereo partly drawn), for which the Ki in assay [1] is 0.14 µM; at Coagulation factor X, 4.5 µM; at Coagulation factor XI, 9.1 µM; on Prothrombin, 4.7 µM; at Trypsin, greater than 6.2 µM; on Kallikrein-1, 0.025 µM.
For the compound `CC1COC(=O)Nc2cccc(c2)CNC(=O)C(Nc2ccc3c(N)nccc3c2)c2ccc1cc2` (stereo not drawn), the inhibitory constant (Ki) was 2.6 µM on Coagulation factor X, 10.8 µM at Coagulation factor XI and greater than 13 µM at Prothrombin.
As to `Cc1cc2ccc1[C@@H](C)COC(=O)Nc1cccc(c1)CNC(=O)[C@H]2Nc1ccc2c(N)nccc2c1`, the inhibition constant Ki in assay [1] is 4.51 µM; on Coagulation factor X, greater than 13.3 µM; on Coagulation factor XI, greater than 14.2 µM; on Prothrombin, greater than 11.5 µM; on Trypsin, greater than 10 µM; on Kallikrein-1 it was 0.031 µM.
`C[C@@H]1COC(=O)Nc2cccc(c2)CNC(=O)C(Nc2ccc3c(N)nccc3c2)c2ccc1cc2` (stereo partly drawn): the Ki in assay [1] is 1.45 µM; on Coagulation factor X, 6.8 µM; at Coagulation factor XI, greater than 11 µM; on Prothrombin it was 7.4 µM; on Trypsin, greater than 6.2 µM; on Kallikrein-1, 0.004 µM.
As for `Nc1nccc2cc(NC3C(=O)NCc4cccc(c4)NC(=O)OCCc4ccc3cc4)ccc12` (stereo not drawn), the inhibition constant Ki in assay [1] was 0.51 µM; at Coagulation factor X, 0.61 µM; at Coagulation factor XI it was 5.7 µM; at Prothrombin, greater than 13 µM; on Trypsin, 3.5 µM; at Kallikrein-1 it was 0.035 µM.
For `Cc1cc2ccc1[C@@H](C)COC(=O)Nc1cccc(c1)CNC(=O)[C@@H]2Nc1ccc2c(N)nccc2c1`, the Ki in assay [1] was 0.0014 µM; on Coagulation factor X, greater than 13.3 µM; on Coagulation factor XI, greater than 14.2 µM; at Prothrombin it was greater than 11.5 µM; at Trypsin it was greater than 10 µM; on Kallikrein-1, 0.025 µM.
